Laboratory results reported in article PMC11292830 (ACS Omega, 2024).
Bridges are numbered along the chain shown (N, C = ends). Where no end group is shown, it is not given here.

What was measured:
[1] = FRET assay in solution of Cy3- and Cy5-labeled peptides; format: physicochemical; conditions: 100 nM Cy3-labeled plus 100 nM Cy5-labeled peptide in PBS, excitation of Cy3 at 490 nm, microplate reader, n = 3
[2] = Differential scanning calorimetry of the oligomers; format: physicochemical; conditions: DSC, 10 mg/mL in 20 mM Tris-HCl pH 7.5, 100 mM NaCl, 4 to 110 °C at 1 °C/min, 3 atm, first scan
[3] = Native mass spectrometry of oligomeric state; format: physicochemical; conditions: 50 mM ammonium acetate (pH 6.9), native ESI-MS, column bypassed
Outline: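 Intact-mass LC/MS on a QTof instrument fed by UHPLC, with the column bypassed to capture the full oligomer profile. Test compound was in 50 mM ammonium acetate (pH 6.9) under native conditions. Electrospray in positive ionization mode; source temperature 300 °C; ion spray voltage 5500 V. Spectra were inspected over the expected regions for larger oligomers.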

[4] = cited from earlier work

Sequence: LKKLCLKLKKLCKLAG (disulfide 5-12 (inferred)) [LK-3]
- FRET efficiency [1]: 0.36
- melting temperature (Tm2) [2]: 63.8 °C
- oligomeric state by native mass spectrometry [3]: prefers to form oligomers
- molecularity of the oligomer by SEC-MALS [4]: tetramer of dimers
